Laboratory results: publication PMC3016151 (Investigational New Drugs, 2009)

Key:
[1] = test system: patients with advanced or metastatic solid tumors; assay: Telatinib-induced toxicity in phase I patients; format: in vivo, human
Method in brief: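 Patients with advanced or metastatic solid tumours (ECOG ≤2) took test compound orally, od or bid, continuously (20 mg od to 1,500 mg bid). Adverse events were graded by NCI-CTC v3.0 over all treatment cycles. KDR and FLT4 SNPs were TaqMan-genotyped on a dynamic array using DNA from residual frozen blood. Toxicity was compared by two-sided chi-square (3×2 genotype; 2×2 carrier vs noncarrier).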

[2] = Pharmacokinetics of telatinib in phase I patients; format: in vivo, human; conditions: for Dose normalized AUC, mean: cycle 1 day 14, 150 mg tablets
[3] = phase I and pharmacological study; cited from earlier work
[4] = test system: adenosine triphosphate binding cassette (ABC) B1 (ABCB1) transporter; conditions: in vitro studies; data on file at Bayer Pharmaceuticals Corporation; cited from earlier work
[5] = all treatment cycles, 33 patients, all dose levels

CNC(=O)c1cc(COc2nnc(Nc3ccc(Cl)cc3)c3ccoc23)ccn1 [telatinib, Telatinib]
Grade 3–4 toxicity, number of patients ([1]; 33 patients): 3 patients
Hypertension (most frequently observed side-effect), number of patients ([1]; 33 patients, unrelated to dose): 7 n
Toxicity: any toxicity grade 1–4 all cycles, No (number of patients) ([1]; FLT4 1480A>G genotype AA): 7
Toxicity: any toxicity grade 1–4 all cycles, Yes (number of patients) ([1]; FLT4 1480A>G genotype AA): 20
Toxicity: any toxicity grade 1–4 all cycles, No (number of patients) ([1]; FLT4 1480A>G genotype AG): 3
Toxicity: any toxicity grade 1–4 all cycles, Yes (number of patients) ([1]; FLT4 1480A>G genotype AG): 3
Toxicity: any toxicity grade 1–4 all cycles, No (number of patients) ([1]; FLT4 2670C>G genotype CC): 6
Toxicity: any toxicity grade 1–4 all cycles, Yes (number of patients) ([1]; FLT4 2670C>G genotype CC): 11
Toxicity: any toxicity grade 1–4 all cycles, No (number of patients) ([1]; FLT4 2670C>G genotype CG): 3
Toxicity: any toxicity grade 1–4 all cycles, Yes (number of patients) ([1]; FLT4 2670C>G genotype CG): 9
Toxicity: any toxicity grade 1–4 all cycles, No (number of patients) ([1]; FLT4 2670C>G genotype GG): 1
Toxicity: any toxicity grade 1–4 all cycles, Yes (number of patients) ([1]; FLT4 2670C>G genotype GG): 3
Toxicity: any toxicity grade 1–4 all cycles, No (number of patients) ([1]; KDR 1192G>A genotype CC): 5
Toxicity: any toxicity grade 1–4 all cycles, Yes (number of patients) ([1]; KDR 1192G>A genotype CC): 19
Toxicity: any toxicity grade 1–4 all cycles, No (number of patients) ([1]; KDR 1192G>A genotype TC): 4
Toxicity: any toxicity grade 1–4 all cycles, Yes (number of patients) ([1]; KDR 1192G>A genotype TC): 4
Toxicity: any toxicity grade 1–4 all cycles, No (number of patients) ([1]; KDR 1192G>A genotype TT): 1
Toxicity: any toxicity grade 1–4 all cycles, Yes (number of patients) ([1]; KDR 1192G>A genotype TT): 0
Toxicity: any toxicity grade 1–4 all cycles, No (number of patients) ([1]; KDR 1719A>T genotype AA): 1
Toxicity: any toxicity grade 1–4 all cycles, Yes (number of patients) ([1]; KDR 1719A>T genotype AA): 1
Toxicity: any toxicity grade 1–4 all cycles, No (number of patients) ([1]; KDR 1719A>T genotype TA): 4
Toxicity: any toxicity grade 1–4 all cycles, Yes (number of patients) ([1]; KDR 1719A>T genotype TA): 9
Toxicity: any toxicity grade 1–4 all cycles, No (number of patients) ([1]; KDR 1719A>T genotype TT): 5
Toxicity: any toxicity grade 1–4 all cycles, Yes (number of patients) ([1]; KDR 1719A>T genotype TT): 13
Toxicity: any toxicity grade 1–4 all cycles, No (number of patients) ([1]; KDR -604T>C genotype CC): 3
Toxicity: any toxicity grade 1–4 all cycles, Yes (number of patients) ([1]; KDR -604T>C genotype CC): 7
Toxicity: any toxicity grade 1–4 all cycles, No (number of patients) ([1]; KDR -604T>C genotype CT): 5
Toxicity: any toxicity grade 1–4 all cycles, Yes (number of patients) ([1]; KDR -604T>C genotype CT): 13
Toxicity: any toxicity grade 1–4 all cycles, No (number of patients) ([1]; KDR -604T>C genotype TT): 2
Toxicity: any toxicity grade 1–4 all cycles, Yes (number of patients) ([1]; KDR -604T>C genotype TT): 3
Any toxicity grade 1–4, patients [1, 5]: 23 (70) n (%)
Any toxicity grade 3 or 4, patients [1, 5]: 3 (9) n (%)
Hypertension grade 1–4, patients [1, 5]: 7 (21) n (%)
Hypertension grade 3 or 4, patients [1, 5]: 2 (6) n (%)
any grade 1–4 toxicity, number of patients ([1]; during all treatment cycles): 23 out of 33 patients
any grade 1–4 toxicity, share of patients ([1]; during all treatment cycles, 33 patients): 70%
Dose normalized AUC, mean ([2]; ABCB1 1236C>T genotype CC, n=9): 7.84
Dose normalized AUC, mean ([2]; ABCB1 1236C>T genotype CT, n=15): 11.60
Dose normalized AUC, mean ([2]; ABCB1 1236C>T genotype TT, n=5): 4.82
Dose normalized AUC, mean ([2]; ABCB1 2677G>A/T genotype GG, n=9): 7.84
Dose normalized AUC, mean ([2]; ABCB1 2677G>A/T genotype TG, n=15): 11.60
Dose normalized AUC, mean ([2]; ABCB1 2677G>A/T genotype TT, n=5): 4.82
Dose normalized AUC, mean ([2]; ABCB1 3435C>T genotype CC, n=7): 7.30
Dose normalized AUC, mean ([2]; ABCB1 3435C>T genotype CT, n=16): 11.10
Dose normalized AUC, mean ([2]; ABCB1 3435C>T genotype TT, n=6): 6.65
Dose normalized AUC, mean ([2]; ABCB1 -129T>C genotype CC, n=1): 11.79
Dose normalized AUC, mean ([2]; ABCB1 -129T>C genotype TC, n=2): 15.65
Dose normalized AUC, mean ([2]; ABCB1 -129T>C genotype TT, n=26): 8.67
Dose normalized AUC, mean ([2]; ABCC1 825T>C genotype TC, n=11): 10.90
Dose normalized AUC, mean ([2]; ABCC1 825T>C genotype TT, n=18): 8.26
Dose normalized AUC, mean ([2]; ABCC1 1062T>C genotype CC, n=2): 13.45
Dose normalized AUC, mean ([2]; ABCC1 1062T>C genotype TC, n=10): 9.95
Dose normalized AUC, mean ([2]; ABCC1 1062T>C genotype TT, n=17): 8.36
Dose normalized AUC, mean ([2]; ABCC1 2012G>T genotype GG, n=24): 8.80
Dose normalized AUC, mean ([2]; ABCC1 2012G>T genotype GT, n=4): 13.46
Dose normalized AUC, mean ([2]; ABCC1 2012G>T genotype TT, n=1): 3.63
Dose normalized AUC, mean ([2]; ABCC1 rs129081 genotype CC, n=5): 10.22
Dose normalized AUC, mean ([2]; ABCC1 rs129081 genotype GC, n=15): 10.44
Dose normalized AUC, mean ([2]; ABCC1 rs129081 genotype GG, n=9): 6.77
Dose normalized AUC, mean ([2]; ABCG2 346G>A genotype AG, n=4): 6.00
Dose normalized AUC, mean ([2]; ABCG2 346G>A genotype GG, n=25): 9.78
Dose normalized AUC, mean ([2]; ABCG2 421C>A genotype CA, n=6): 10.48
Dose normalized AUC, mean ([2]; ABCG2 421C>A genotype CC, n=23): 8.95
Dose normalized AUC(0–12), mean (range) ([2]; oral, cycle 1 day 14 (steady-state), AUC(0–12)/actual dose): 9.26 (0.98–34.60) µg.hr/L per mg of dose
AUC(0–12) interpatient variability, % coefficient of variation [3]: 20–150%
Cmax interpatient variability, % coefficient of variation [3]: 20–150%
dose proportionality of pharmacokinetics [3]: dose proportional
substrate of the ABCB1 transporter [4]: weak substrate
